pEC50, pIC50, pKd: −log10 of the molar value. Values belong to the compound of their own block, whether it stands above or below them. Calls of active or inactive are those of the source. The calls are words filed in the database; no cut-off is given here.
Tests used:
[1] = system: HT-29; experiment: Cytotoxicity against human HT-29 cells assessed as cell death at 20 uM by celltiter-glo luminescent cell viability assay; assay type: cell-based; conditions: ht-29, 20 µM
Method in brief: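 HT-29 cells were given a compound concentration gradient without TSZ stimulation. Viability was read as ATP level by luminescence. Cell death above 30% at 20 µM was scored as significant toxicity.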

[2] = system: HT-29; experiment: Anti-necroptotic activity in human HT-29 cells assessed as inhibition of TNFalpha/Z-VAD-fmk (TSZ)-induced necroptosis by measuring increase in cell viability by celltiter-glo luminescent cell viability assay; assay type: functional, cell-based
Method in brief: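 HT-29 cells or MEFs were pretreated with compound or DMSO for 1 h, then stimulated with TNF (20 ng/mL), Smac mimetic (100 nM) and z-VAD. Viability was read as ATP level by CellTiter-Glo (24 h per methods; 40 h per legends). EC50 is the geometric mean of at least two runs ± SEM.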

[3] = target: Activin receptor type-1B (Homo sapiens, UniProt P36896); experiment: Inhibition of human ALK4 using ATP as substrate incubated for 120 mins by ADP-glo based luminescence assay
Activin receptor type-1B, sequence (P36896 whole entry): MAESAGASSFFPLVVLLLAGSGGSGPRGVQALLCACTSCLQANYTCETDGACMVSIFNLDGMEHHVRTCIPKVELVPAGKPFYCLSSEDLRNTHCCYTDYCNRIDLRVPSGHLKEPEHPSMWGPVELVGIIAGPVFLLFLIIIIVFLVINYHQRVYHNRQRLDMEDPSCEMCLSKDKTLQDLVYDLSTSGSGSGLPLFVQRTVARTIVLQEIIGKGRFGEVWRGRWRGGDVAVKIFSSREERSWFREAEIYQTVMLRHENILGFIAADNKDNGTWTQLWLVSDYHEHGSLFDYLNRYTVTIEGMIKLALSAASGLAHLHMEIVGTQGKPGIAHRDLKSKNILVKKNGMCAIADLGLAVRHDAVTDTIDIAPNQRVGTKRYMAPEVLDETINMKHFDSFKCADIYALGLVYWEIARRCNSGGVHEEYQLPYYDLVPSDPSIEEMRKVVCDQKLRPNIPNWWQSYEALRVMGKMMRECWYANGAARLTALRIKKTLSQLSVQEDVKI

[4] = system: MEF; experiment: Anti-necroptotic activity in mouse MEF cells assessed as inhibition of TNFalpha/Smac mimetic/Z-VAD-fmk (TSZ)-induced necroptosis by measuring increase in cell viability by celltiter-glo luminescent cell viability assay
[5] = target: Receptor-interacting serine/threonine-protein kinase 2 (Homo sapiens) (UniProt O43353); experiment: Inhibition of RIPK2 (unknown origin) at 10 uM
Receptor-interacting serine/threonine-protein kinase 2 (Homo sapiens), sequence (O43353 whole entry): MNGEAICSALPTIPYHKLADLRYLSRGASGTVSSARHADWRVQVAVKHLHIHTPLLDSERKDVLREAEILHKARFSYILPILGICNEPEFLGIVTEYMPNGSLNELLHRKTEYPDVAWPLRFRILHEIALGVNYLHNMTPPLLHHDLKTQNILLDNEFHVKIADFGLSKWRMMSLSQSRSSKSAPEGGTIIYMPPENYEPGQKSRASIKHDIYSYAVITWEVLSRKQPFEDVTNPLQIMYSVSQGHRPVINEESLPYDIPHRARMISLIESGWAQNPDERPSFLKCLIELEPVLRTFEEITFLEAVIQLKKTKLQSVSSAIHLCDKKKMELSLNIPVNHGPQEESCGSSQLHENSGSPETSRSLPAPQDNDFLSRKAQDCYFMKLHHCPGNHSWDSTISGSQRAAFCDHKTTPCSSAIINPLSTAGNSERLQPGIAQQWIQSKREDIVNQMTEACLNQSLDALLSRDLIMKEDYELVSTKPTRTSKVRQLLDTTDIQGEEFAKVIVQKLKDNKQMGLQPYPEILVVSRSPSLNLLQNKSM

[6] = target: Serine/threonine-protein kinase mTOR (Homo sapiens, UniProt P42345); experiment: Inhibition of mTOR (unknown origin) using ATP as substrate after 60 mins by Lance ultra assay
[7] = target: CYP2C19 (Homo sapiens, UniProt P33261); experiment: Inhibition of CYP2C19 (unknown origin) at 10 uM incubated for 20 mins by LC-MS/MS analysis; assay type: ADME
[8] = target: CYP1A2 (Homo sapiens, UniProt P05177); experiment: Inhibition of CYP1A2 (unknown origin) at 10 uM incubated for 20 mins by LC-MS/MS analysis; assay type: ADME
[9] = Protein binding in human plasma by LC-MS/MS analysis; assay type: ADME, cell-free; conditions: read-out: PPB (converted)
[10] = target: T1, CYP3A4 (Homo sapiens, UniProt P08684); experiment: Inhibition of CYP3A4 (unknown origin) at 10 uM using testosterone as substrate incubated for 20 mins by LC-MS/MS analysis; assay type: ADME; conditions: probe testosterone
T1 sequence (P08684 whole entry, the tested form may be a part): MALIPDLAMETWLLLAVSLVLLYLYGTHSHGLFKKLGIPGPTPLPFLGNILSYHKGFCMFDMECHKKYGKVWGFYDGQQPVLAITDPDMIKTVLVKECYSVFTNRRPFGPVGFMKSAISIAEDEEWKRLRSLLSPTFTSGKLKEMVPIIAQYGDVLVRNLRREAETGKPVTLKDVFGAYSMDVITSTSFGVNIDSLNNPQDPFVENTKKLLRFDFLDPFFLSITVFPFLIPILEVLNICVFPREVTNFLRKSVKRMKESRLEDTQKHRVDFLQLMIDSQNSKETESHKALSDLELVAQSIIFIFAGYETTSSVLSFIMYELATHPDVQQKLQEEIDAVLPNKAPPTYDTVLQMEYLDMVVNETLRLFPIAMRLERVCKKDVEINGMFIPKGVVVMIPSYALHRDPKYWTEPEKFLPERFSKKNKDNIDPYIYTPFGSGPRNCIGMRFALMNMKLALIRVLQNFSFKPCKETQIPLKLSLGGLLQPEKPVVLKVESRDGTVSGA

[11] = target: Mixed lineage kinase domain-like protein (Homo sapiens) (UniProt Q8NB16); experiment: Inhibition of MLKL (unknown origin) polymerization
Mixed lineage kinase domain-like protein (Homo sapiens), sequence (Q8NB16 whole entry, the tested form may be a part): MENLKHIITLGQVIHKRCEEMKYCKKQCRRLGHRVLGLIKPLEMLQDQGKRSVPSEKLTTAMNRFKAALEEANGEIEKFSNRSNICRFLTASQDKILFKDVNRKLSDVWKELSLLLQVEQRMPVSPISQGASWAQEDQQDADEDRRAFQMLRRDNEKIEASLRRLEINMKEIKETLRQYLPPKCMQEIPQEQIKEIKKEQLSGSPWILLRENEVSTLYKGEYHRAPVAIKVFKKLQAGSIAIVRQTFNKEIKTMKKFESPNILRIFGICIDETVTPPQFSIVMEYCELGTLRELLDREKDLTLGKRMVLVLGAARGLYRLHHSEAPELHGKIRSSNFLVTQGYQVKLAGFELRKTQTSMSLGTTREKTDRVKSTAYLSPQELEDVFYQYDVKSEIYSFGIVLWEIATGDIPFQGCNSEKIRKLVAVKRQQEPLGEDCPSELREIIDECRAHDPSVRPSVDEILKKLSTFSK

[12] = target: Epidermal growth factor receptor (Homo sapiens, UniProt P00533); experiment: Inhibition of EGFR (unknown origin) using FAM-labeled peptide as substrate preincubated for 10 mins followed by substrate addition measured after 60 mins in presence of ATP by caliper mobility shift assay
[13] = target: Phosphatidylinositol 4,5-bisphosphate 3-kinase catalytic subunit alpha isoform (Homo sapiens, UniProt P42336); experiment: Inhibition of human PI3Kalpha using ATP as substrate at 25 uM incubated for 60 mins by ADP-glo based luminescence assay
[14] = Apparent permeability of the compound across apical to basolateral side in human Caco-2 cells; assay type: ADME, cell-based; conditions: read-out: permeability
[15] = system: Mus musculus; experiment: Antiinflammatory activity in TNFalpha-induced C57BL/6J mouse systemic inflammatory response syndrome model assessed as reduction in IL-6 production in serum at 5 mg/kg, ip measured 4 hrs after TNFalpha stimulation by ELISA; assay type: functional, organism-based
Method in brief: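 C57BL/6 mice were dosed i.p. at 5 mg/kg in PBS/40% PEG400 about 15 min before i.v. mouse TNFa ([…]). Mice were killed 4 h after TNFa and serum IL-6 was measured by ELISA.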

[16] = Metabolic stability in mouse liver microsomes assessed as half life by LC-MS/MS analysis; assay type: ADME, Microsome
[17] = Protein binding in mouse plasma by LC-MS/MS analysis; assay type: ADME, cell-free; conditions: read-out: PPB (converted)
[18] = Metabolic stability in human liver microsomes assessed as intrinsic clearance by LC-MS/MS analysis; assay type: ADME, Microsome
[19] = Metabolic stability in human liver microsomes assessed as half life by LC-MS/MS analysis; assay type: ADME, Microsome
[20] = Efflux ratio of apparent permeability across basolateral to apical side over apical to basolateral side in human Caco-2 cells; assay type: ADME, cell-based
[21] = target: CDK4/Cyclin D3 (Homo sapiens, UniProt P11802); experiment: Inhibition of CDK4/Cyclin D3 (unknown origin) using FAM-labeled peptide as substrate preincubated for 10 mins followed by substrate addition measured after 60 mins in presence of ATP by caliper mobility shift assay; assay type: protein-complex assay
CDK4/Cyclin D3, sequence (P11802 whole entry): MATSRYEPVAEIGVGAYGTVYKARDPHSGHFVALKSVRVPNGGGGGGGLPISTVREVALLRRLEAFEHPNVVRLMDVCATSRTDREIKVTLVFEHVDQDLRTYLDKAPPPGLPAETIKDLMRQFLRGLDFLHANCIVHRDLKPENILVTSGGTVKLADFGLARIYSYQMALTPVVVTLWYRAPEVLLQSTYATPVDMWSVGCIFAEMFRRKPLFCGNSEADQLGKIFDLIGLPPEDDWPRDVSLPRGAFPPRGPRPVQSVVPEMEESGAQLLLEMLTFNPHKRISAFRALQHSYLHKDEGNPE
CDK4/Cyclin D3, sequence (P30281 whole entry, further chain): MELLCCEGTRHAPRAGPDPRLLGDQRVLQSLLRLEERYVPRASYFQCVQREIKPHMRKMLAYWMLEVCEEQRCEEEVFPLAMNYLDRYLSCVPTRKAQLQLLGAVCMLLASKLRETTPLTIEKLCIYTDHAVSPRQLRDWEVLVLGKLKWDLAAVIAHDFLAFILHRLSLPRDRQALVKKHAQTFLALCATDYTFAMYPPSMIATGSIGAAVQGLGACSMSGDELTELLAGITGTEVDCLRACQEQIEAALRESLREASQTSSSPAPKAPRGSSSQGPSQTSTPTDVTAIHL

[22] = target: Voltage-gated inwardly rectifying potassium channel KCNH2 (Homo sapiens, UniProt Q12809); experiment: Inhibition of human ERG expressed in CHO-K1 cells by QPatch - automated patch-clamp technology; assay type: cell-based
[23] = Protein binding in rat plasma by LC-MS/MS analysis; assay type: ADME, cell-free; conditions: read-out: PPB (converted)
[24] = target: Receptor-interacting serine/threonine-protein kinase 3 (Homo sapiens, UniProt Q9Y572); experiment: Binding affinity to human wild type RIPK3 (M1/Q307) expressed in bacterial expression system by Kinomescan method
Receptor-interacting serine/threonine-protein kinase 3, sequence (Q9Y572 whole entry): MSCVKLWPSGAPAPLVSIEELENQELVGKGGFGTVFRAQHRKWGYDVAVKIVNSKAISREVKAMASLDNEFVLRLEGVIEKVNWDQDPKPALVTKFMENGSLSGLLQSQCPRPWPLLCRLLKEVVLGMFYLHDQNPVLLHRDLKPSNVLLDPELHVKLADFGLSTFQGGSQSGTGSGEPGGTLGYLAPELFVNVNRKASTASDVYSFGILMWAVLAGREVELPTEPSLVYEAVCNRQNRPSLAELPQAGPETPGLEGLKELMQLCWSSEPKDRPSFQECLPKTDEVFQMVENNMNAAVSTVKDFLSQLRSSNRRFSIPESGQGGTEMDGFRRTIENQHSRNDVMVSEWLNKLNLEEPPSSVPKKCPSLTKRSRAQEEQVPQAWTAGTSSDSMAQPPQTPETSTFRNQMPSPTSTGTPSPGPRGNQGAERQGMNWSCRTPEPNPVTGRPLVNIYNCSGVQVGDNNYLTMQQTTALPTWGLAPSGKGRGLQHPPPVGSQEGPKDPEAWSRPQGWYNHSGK
Method in brief: (§1)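 KINOMEscan competition binding assay. Kinases were expressed as tags on T7 phage grown in E. coli BL21, or produced in HEK-293 cells and DNA-tagged. Kinase, ligand-loaded streptavidin beads and compound were combined in binding buffer (20% SeaBlock, 0.17x PBS, 0.05% Tween 20, 6 mM DTT) for 1 h at room temperature with shaking. Bound kinase was read by qPCR.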

[25] = target: CYP2C9 (Homo sapiens, UniProt P11712); experiment: Inhibition of CYP2C9 (unknown origin) at 10 uM incubated for 20 mins by LC-MS/MS analysis; assay type: ADME
CYP2C9, sequence (P11712 whole entry): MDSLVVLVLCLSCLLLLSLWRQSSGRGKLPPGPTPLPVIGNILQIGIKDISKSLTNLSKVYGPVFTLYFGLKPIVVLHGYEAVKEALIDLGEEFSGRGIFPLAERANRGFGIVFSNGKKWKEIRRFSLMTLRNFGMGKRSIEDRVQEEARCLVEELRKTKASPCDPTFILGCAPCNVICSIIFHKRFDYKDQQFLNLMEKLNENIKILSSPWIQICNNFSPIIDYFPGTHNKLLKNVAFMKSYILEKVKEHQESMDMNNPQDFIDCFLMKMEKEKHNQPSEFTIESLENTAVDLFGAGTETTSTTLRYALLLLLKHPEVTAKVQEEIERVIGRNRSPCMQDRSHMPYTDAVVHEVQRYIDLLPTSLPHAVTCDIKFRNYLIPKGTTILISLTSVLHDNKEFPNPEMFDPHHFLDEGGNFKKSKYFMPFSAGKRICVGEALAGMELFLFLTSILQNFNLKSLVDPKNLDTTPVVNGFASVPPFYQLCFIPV

[26] = target: Receptor-interacting serine/threonine-protein kinase 1 (Homo sapiens, UniProt Q13546); experiment: Binding affinity to human wild type RIPK1 (M1/K305) expressed in bacterial expression system by Kinomescan method; method in brief: as §1
Receptor-interacting serine/threonine-protein kinase 1, sequence (Q13546 whole entry): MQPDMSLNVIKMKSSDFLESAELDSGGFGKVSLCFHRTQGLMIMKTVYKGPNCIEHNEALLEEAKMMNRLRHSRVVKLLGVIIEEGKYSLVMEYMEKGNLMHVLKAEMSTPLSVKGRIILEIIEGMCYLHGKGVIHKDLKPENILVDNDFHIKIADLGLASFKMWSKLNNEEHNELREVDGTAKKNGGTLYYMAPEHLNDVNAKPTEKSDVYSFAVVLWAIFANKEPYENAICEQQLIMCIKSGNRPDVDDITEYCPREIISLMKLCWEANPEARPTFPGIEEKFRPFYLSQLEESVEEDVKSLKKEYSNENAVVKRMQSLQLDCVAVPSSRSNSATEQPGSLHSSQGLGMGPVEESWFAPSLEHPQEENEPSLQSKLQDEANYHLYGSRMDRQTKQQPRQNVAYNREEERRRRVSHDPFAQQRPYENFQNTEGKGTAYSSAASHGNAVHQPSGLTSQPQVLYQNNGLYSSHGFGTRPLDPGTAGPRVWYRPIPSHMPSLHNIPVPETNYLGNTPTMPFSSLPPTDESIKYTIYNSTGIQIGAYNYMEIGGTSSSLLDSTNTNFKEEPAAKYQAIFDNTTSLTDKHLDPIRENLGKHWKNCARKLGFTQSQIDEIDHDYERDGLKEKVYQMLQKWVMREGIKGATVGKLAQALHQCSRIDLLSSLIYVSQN

[27] = target: Receptor-interacting serine/threonine-protein kinase 1 (Homo sapiens) (UniProt Q13546); experiment: Inhibition of human RIPK1 using ATP and substrate at 10 uM incubated for 120 mins by ADP-glo based luminescence assay
Receptor-interacting serine/threonine-protein kinase 1 (Homo sapiens), sequence (Q13546 whole entry): as above

[28] = target: Platelet-derived growth factor receptor alpha (Homo sapiens, UniProt P16234); experiment: Inhibition of PDGFRA (unknown origin) using FAM-labeled peptide as substrate preincubated for 10 mins followed by substrate addition measured after 60 mins in presence of ATP by caliper mobility shift assay
[29] = target: T1, CYP3A4; experiment: Inhibition of CYP3A4 (unknown origin) at 10 uM using midazolam as substrate incubated for 20 mins by LC-MS/MS analysis; assay type: ADME; conditions: probe midazolam
[30] = target: Serine/threonine-protein kinase B-raf (Homo sapiens, UniProt P15056); experiment: Inhibition of BRAF (unknown origin) in presence of ATP by Lanthascreen TR-FRET assay
[31] = system: Mus musculus; experiment: Anti-necroptosis activity against TNFalpha-induced C57BL/6J mouse systemic inflammatory response syndrome model assessed as reduction in hypothermia at 5 mg/kg, ip measured after 15 mins; assay type: functional, organism-based
Method in brief: (§2)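 C57BL/6 mice were given vehicle (sterile PBS with 40% PEG400) or compound at 5 mg/kg i.p. about 15 min before i.v. mouse TNFa ([…]). Body temperature and survival were monitored. Temperature changes are shown as means ± SEM per group.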

[32] = Metabolic stability in mouse liver microsomes assessed as intrinsic clearance by LC-MS/MS analysis; assay type: ADME, Microsome
[33] = system: Mus musculus; experiment: Anti-necroptosis activity against TNFalpha-induced C57BL/6J mouse systemic inflammatory response syndrome model assessed as reduction in lethal shock at 5 mg/kg, ip measured after 15 mins; assay type: functional, organism-based; method in brief: as §2
[34] = target: CYP2D6 (Homo sapiens, UniProt P10635); experiment: Inhibition of CYP2D6 (unknown origin) at 10 uM incubated for 20 mins by LC-MS/MS analysis; assay type: ADME
CYP2D6, sequence (P10635 whole entry): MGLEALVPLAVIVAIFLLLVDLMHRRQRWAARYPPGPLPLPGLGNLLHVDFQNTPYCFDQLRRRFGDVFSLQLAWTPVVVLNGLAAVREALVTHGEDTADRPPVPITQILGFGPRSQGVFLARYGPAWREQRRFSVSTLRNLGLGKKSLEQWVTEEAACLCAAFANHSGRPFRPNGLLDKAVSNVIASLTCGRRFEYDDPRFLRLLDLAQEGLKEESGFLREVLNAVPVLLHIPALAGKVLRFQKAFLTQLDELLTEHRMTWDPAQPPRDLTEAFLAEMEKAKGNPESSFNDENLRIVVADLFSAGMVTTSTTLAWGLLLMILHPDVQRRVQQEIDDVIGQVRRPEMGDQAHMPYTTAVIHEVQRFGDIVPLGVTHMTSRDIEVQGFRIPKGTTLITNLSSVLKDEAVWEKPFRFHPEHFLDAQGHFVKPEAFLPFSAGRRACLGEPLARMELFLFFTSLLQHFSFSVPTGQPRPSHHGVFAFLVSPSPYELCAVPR

[35] = Apparent permeability of the compound across basolateral to apical side in human Caco-2 cells; assay type: ADME, cell-based; conditions: read-out: permeability

SMILES: Cc1ccc(O)cc1Nc1ccnc2cc3c(cc12)S(=O)(=O)C(C)(C)C3=O
Activity [1]: > 30%
pEC50 [2]: 6.37

SMILES: CC1(CC2CC2)C(=O)c2cc3nccc(Nc4ccc5scnc5c4)c3cc2S1(=O)=O (stereo not drawn)
pEC50 [2]: < 4.70

SMILES: CC1(C)C(=O)c2cc3nccc(Nc4n[nH]c5ccc(F)cc45)c3cc2S1(=O)=O
pEC50 [2]: < 4.70

SMILES: CC1(C)C(=O)c2cc3nccc(Nc4ccc5scnc5c4)c3cc2S1(=O)=O
pEC50 [2]: 5.65

SMILES: CC1(C)C(=O)c2cc3nccc(Nc4cc(O)c(F)cc4F)c3cc2S1(=O)=O
Activity [1]: > 30%
pEC50 [2]: 5.99

SMILES: C=C1c2cc3nccc(Nc4ccc5scnc5c4)c3cc2S(=O)(=O)C1(C)C
pEC50 [2]: 5.99

SMILES: CC1(C)C(O)(C2CC2)c2cc3nccc(Nc4ccc5scnc5c4)c3cc2S1(=O)=O (stereo not drawn)
pEC50 [2]: < 4.70

SMILES: O=S1(=O)CC2(COC2)c2cc3nccc(Nc4ccc5scnc5c4)c3cc21
pEC50 [2]: < 4.70

SMILES: CC1(C)C(O)c2cc3nccc(Nc4ccc5scnc5c4)c3cc2S1(=O)=O (stereo not drawn)
pEC50 [2]: 5.66

pIC50 [3]: 6.80
SMILES: O=C(O)c1ccc(-c2nc(-c3ccc4c(c3)OCO4)c(-c3ccccn3)[nH]2)cc1

SMILES: Cc1n[nH]c(Nc2ccnc3cc4c(cc23)S(=O)(=O)C(C)(C)C4=O)c1C
pEC50 [2]: < 4.70

SMILES: O=S1(=O)CCc2cc3nccc(Nc4ccc5scnc5c4)c3cc21
pEC50 [2]: 5.64

SMILES: CCC1(C)C(=O)c2cc3nccc(Nc4ccc5scnc5c4)c3cc2S1(=O)=O (stereo not drawn)
pEC50 [2]: < 4.70

SMILES: O=C1CS(=O)(=O)c2cc3c(Nc4ccc5scnc5c4)ccnc3cc21
pEC50 [2]: 5.42

SMILES: CC1(O)c2cc3nccc(Nc4ccc5scnc5c4)c3cc2S(=O)(=O)C1(C)C (stereo not drawn)
pEC50 [2]: < 4.70

SMILES: CC1COC2(CS(=O)(=O)c3cc4c(Nc5ccc6scnc6c5)ccnc4cc32)O1 (stereo not drawn)
pEC50 [2]: 5.97

inhibition [5]: Active
SMILES: CC(C)S(=O)(=O)c1ccc2nccc(Nc3ccc4scnc4c3)c2c1
pEC50 [4]: 5.60
pEC50 [2]: 5.82

SMILES: CC1(C)C(=O)c2cc3nccc(Nc4cc(O)ccc4F)c3cc2S1(=O)=O
Activity [1]: > 30%
pEC50 [2]: 6.48

pIC50 [6]: < 5.00
inhibition at 20 min, 10 µM [7]: 19.9%
inhibition at 20 min, 10 µM [8]: 37%
fraction unbound [9]: 0.029
inhibition at 20 min, 10 µM [10]: 9.6%
inhibition [11]: inactive
pIC50 [12]: < 5.00
pIC50 [13]: 5.11
Papp A→B [14]: 35.2 ×10⁻⁶ cm/s
half-life [16]: 20.3 min
fraction unbound [17]: 0.027
CLH [18]: 60.5 mL/min/kg
half-life [19]: 28.8 min
efflux ratio [20]: 0.72
pIC50 [21]: < 5.00
fraction unbound [23]: 0.013
pKd [24]: 8.14
inhibition at 20 min, 10 µM [25]: -6.33%
pKd [26]: 5.23
inhibition [27]: inactive
pIC50 [28]: 6.82
inhibition at 20 min, 10 µM [29]: -13.7%
pIC50 [3]: 5.43
pIC50 [30]: 5.87
CLH [32]: 269 mL/min/kg
inhibition at 20 min, 10 µM [34]: -5.26%
inhibition [5]: Active
Papp B→A [35]: 25.3 ×10⁻⁶ cm/s
SMILES: O=S1(=O)CC2(OCCO2)c2cc3nccc(Nc4ccc5scnc5c4)c3cc21
pEC50 [4]: 6.27
Activity [15]: Active
pIC50 [22]: < 4.52
pEC50 [2]: 6.38
Activity [31]: Active
Activity [33]: Active

SMILES: O=S1(=O)CC2(CCCO2)c2cc3nccc(Nc4ccc5scnc5c4)c3cc21 (stereo not drawn)
pEC50 [2]: 5.40

— ChEMBL document CHEMBL4813992, “Ring closure strategy leads to potent RIPK3 inhibitors” (Eur J Med Chem, 2021)
